The term IC50 denotes the point on the concentration scale where inhibition reaches its midpoint. Lower therefore signals inhibition by little substance. The inhibition is the relative decrease from the control value, in per cent. Read a high inhibition as a response far below the control.

The target of test [1] is Glutamate NMDA receptor. The test is described as follows: (§1) Inhibition of receptor binding affinity in rat brain synaptosomal membrane was determined by [3H]-CGP- 39653 as radioligand. Type of test: cell membranes. In outline:
(§2)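 Displacement of radioligand ([3H]glutamate, [3H]glycine or [3H]CGP 39653) from rat cortex synaptosomal membranes. IC50 values are means of at least two experiments, each run in triplicate.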

The target in test [2] is Glutamate NMDA receptor. The test is described as follows: (§3) Inhibition of NMDA receptor binding affinity in rat brain synaptosomal membrane using [3H]glycine as radioligand. The format is cell membranes. Summed up:
as §2

The target in test [3] is Glutamate NMDA receptor. The test is described as follows: (§4) Inhibition of NMDA receptor binding affinity in rat brain synaptosomal membrane using [3H]glutamate as radioligand. The format is cell membranes. In outline:
as §2

In test [4] the test system is Mus musculus. In words: Maximal electroshock (MES) results in mice by iv administration of 0.3 mg/kg expressed as number of animals protected by total 5 animals tested after 15 min was reported. The format is functional. Summed up:
(§5)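 Adult male CF-1 mice (18–24 g) dosed iv, mg/kg. At 15 min, 1 h and 2 h after dosing, a 60 Hz sinusoidal current (50 mA base to peak, 0.2 s) is applied through corneal electrodes smeared with electrolyte jelly. Protection means no tonic hindlimb extension. Ataxia is scored by inverted screen. Data are expressed as animals affected per animals tested, 5 per group.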
In general terms: Protection in the maximal electroshock model is a classic sign of anticonvulsant action.

For test [5], the system named is Mus musculus. The test is described as follows: Maximal electroshock (MES) results in mice by iv administration of 0.3 mg/kg expressed as number of animals ataxia by total 5 animals tested after 15 min was reported. Type of test: functional. Summed up:
as §5

Test [6] deals with Mus musculus. In words: Maximal electroshock (MES) results in mice by iv administration of 0.3 mg/kg expressed as number of animals protected by total 5 animals tested after 2 hr was reported. The format is functional. Summed up: as §5
For test [7], the system named is Mus musculus. The test is described as follows: Maximal electroshock (MES) results in mice by iv administration of 0.3 mg/kg expressed as number of animals ataxia by number of animals tested after 1 hr was reported. The format is functional. Summed up: as §5
For test [8], the system named is Mus musculus. The test is described as follows: Maximal electroshock (MES) results in mice by iv administration of 1 mg/kg expressed as number of animals ataxia by total 5 animals tested after 15 min was reported. The format is functional. In outline: as §5
Test [9] concerns Mus musculus. In words: Maximal electroshock (MES) results in mice by iv administration of 1 mg/kg expressed as number of animals protected by total 5 animals tested after 15 min was reported. Type of test: functional. Summed up: as §5
The subject of test [10] is Mus musculus. In words: Maximal electroshock (MES) results in mice by iv administration of 1 mg/kg expressed as number of animals protected by total 5 animals tested after 2 hr was reported. The format is functional. In outline: as §5
For test [11], the system named is Mus musculus. In words: Maximal electroshock (MES) results in mice by iv administration of 1 mg/kg expressed as number of animals ataxia by total 5 animals tested after 1 hr was reported. The format is functional. In outline:
as §5

Test [12] has as its system Mus musculus. In words: Maximal electroshock (MES) results in mice by iv administration of 0.3 mg/kg expressed as number of animals protected by total 5 animals tested after 1 hr was reported. Type of test: functional. In outline: as §5
Test [13] deals with Mus musculus. The test is described as follows: Maximal electroshock (MES) results in mice by iv administration of 0.3 mg/kg expressed as number of animals ataxia by total 5 animals tested after 2 hr was reported. The format is functional. In outline:
as §5

Test [14] deals with Mus musculus. In words: Maximal electroshock (MES) results in mice by iv administration of 1 mg/kg expressed as number of animals ataxia by total 5 animals tested after 2 hr was reported. Type of test: functional. Summed up: as §5
Test [15] relates to Mus musculus. The test is described as follows: Maximal electroshock (MES) results in mice by iv administration of 1 mg/kg expressed as number of animals protected by total 5 animals tested after 1 hr was reported. The format is functional. Summed up:
as §5

Test [16] addresses T1, Glutamate NMDA receptor (Rattus norvegicus) (UniProt P35439+Q00959+Q00960+Q00961+Q62645+Q8VHN2+Q9R1M7). The test is described as follows: Inhibition of NMDA receptor binding in rat brain synaptosomal membrane using [3H]glutamate as radioligand. Type of test: cell membranes. The conditions noted are these: concentration not given here. In outline:
as §2

Test [17] concerns the target T1, Glutamate NMDA receptor (Rattus norvegicus). The description is as §1. Type of test: cell membranes. The settings on record: concentration not given here. In outline: as §2
For test [18] the target is unchanged. The test is described as follows: Inhibition of NMDA receptor binding affinity in rat brain synaptosomal membrane by using [3H]glycine as radioligand. Type of test: cell membranes. The settings on record: concentration not given here. In outline:
as §2

Test [19] shares this target. Described as §4. The format is cell membranes. The conditions noted are these: concentration not given here. Summed up: as §2
For test [20] the target is unchanged. The description is as §3. The format is cell membranes. The conditions noted are these: concentration not given here. In outline:
as §2

Consider `N[C@@H](Cc1cc(-c2ccccc2)cc(CP(=O)(O)O)c1[N+](=O)[O-])C(=O)O`, for which the figures for the IC50 on Glutamate NMDA receptor [1], on Glutamate NMDA receptor [2] and on Glutamate NMDA receptor [3] were 1080 nM, 11.5 µM and 2300 nM, respectively.
In the case of `N[C@@H](Cc1cc(CP(=O)(O)O)cc(-c2ccc3ccccc3c2)c1)C(=O)O`, the Protected in the test on Mus musculus [4] was 1; with Mus musculus [6], 2; in the test on Mus musculus [9] it was 1; in the test with Mus musculus [10], 5; with Mus musculus [12], 0; in the test with Mus musculus [15], 5. For the same molecule, the Ataxia with Mus musculus [5] was determined as 0; in the test with Mus musculus [7], 0; with Mus musculus [8], 0; with Mus musculus [11], 1; in the test on Mus musculus [13], 0; in the test on Mus musculus [14] it was 0. The figures for the half-maximal inhibitory concentration (IC50) on Glutamate NMDA receptor [1] and on Glutamate NMDA receptor [3] were 12 nM and 14 nM, respectively.
Consider `O=P(O)(O)Cc1cc(CP(=O)(O)O)cc(-c2ccccc2)c1`, for which the values for the inhibition in [16], in test [17] and in test [18] were 80%, 86% and 100%, respectively.
`N[C@H](Cc1cccc(-c2ccccc2)c1)C(=O)O`: the inhibition in test [17] stood at 100%; in test [19], 90%; in [20], 81%.
Take `N[C@@H](Cc1cccc(-c2ccccc2)c1)C(=O)O`: the inhibition in test [17] is 52%; in test [19], 58%; in [20], 52%.

The record behind these values is ChEMBL document CHEMBL1128383, “Potent, orally active, competitive N-methyl-D-aspartate (NMDA) receptor antagonists are substrates for a neutral amino acid uptake system in Chinese hamster ovary cells” (J Med Chem, 1995).
